# Data from PMC3822283 (Nature structural & molecular biology, 2013).
# Tests used:
# p38α [1] = biological target: T1, p38α (Mus musculus, UniProt P47811); assay: ITC binding to p38α; conditions: for association with p38α by ITC (in words): p38α alone, non phospho
# [2] = biological target: [p38α:TAB1(1-438)]complex (Mus musculus, UniProt P47811); assay: ITC binding to [p38α:TAB1
# p38α [3] = assay: co-transfection of HEK293 cells with TAB1 and p38α, p38 phosphorylation; format: cell-based
# [4] = system: p38 in wild-type (WT) hearts; assay: p38 dual phosphorylation during global myocardial ischemia, WT hearts; conditions: WT mouse hearts, global ischemia 5, 10 and 15 mins; 10 μM
# [5] = system: p38 in hearts expressing the p38α Thr106Met gatekeeper mutant (IRα); assay: p38 activity during global myocardial ischemia, IRα hearts; conditions: IRα mouse hearts, global ischemia 5, 10 and 15 mins; 10 μM
# p38α [6] = biological target: T1, p38α; assay: co-expression of p38α and TAB1 in E. coli, p38α phosphorylation; format: cell-based; conditions: western blot; Fig. 1d, 5d; inhibitors 10 μM
# Summary of the method: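 Mouse p38α and TAB1 (full-length, 1-438 or 1-418) were co-expressed in E. coli from dual vectors, with p38α in the first MCS and TAB1 in the second. Controls were empty vector and p38α alone.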
# [7] = system: isolated perfused mouse hearts; assay: contractile function of isolated perfused mouse hearts
# Summary of the method: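 Langendorff hearts from male C57BL/6 mice (pentobarbital 300mg/kg i.p., heparin 150 units) perfused at 80 mmHg with KHB (95% O2/5% CO2, 37°C). LV balloon EDP set 2-8 mmHg, paced 600 bpm. Inclusion required LVDP ≥60 mmHg and flow 1.5-3.5 ml/min. After 30 min baseline, coded TAT-TAB1 peptides at 15μM recirculated 15 min in 20 mL KHB. Preliminary runs used three concentrations (n=2). Two-way repeated-measures ANOVA, Bonferroni.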
# p38α [8] = conditions: time resolved FRET, non phospho p38α; ref Zhang et al., 2005; cited from earlier work
# p38 [9] = assay: p38 activation in adult rat ventricular myocytes; format: cell-based; conditions: ARVMs; peptides fused to TAT; immunoblot, Fig. 6c
# Summary of the method: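 Rat ventricular myocytes were washed in M199 with penicillin, streptomycin, 2mM L-carnitine, 5mM creatine and 5mM taurine, pelleted at 100 g for 2 min and plated on laminin at 37°C in 5% CO2. After 1 h, non-adherent cells were removed and TAT-TAB1(371-416) peptides (WT, A/B mutant, scrambled) added in fresh medium. Immunoblots used dual-phospho p38 (Thr180/Tyr182; 1:4,000) and total p38 (1:15,000) antibodies, with ECL detection. One-way ANOVA, Bonferroni.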
# [10] = system: isolated adult rat cardiac myocytes; assay: viability of adult rat ventricular myocytes; format: cell-based; conditions: ARVMs, later time points; peptides fused to TAT
# Summary of the method: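 Laminin-plated adult rat ventricular myocytes in supplemented M199 at 37°C in 5% CO2 were exposed to fluorescein (FAM)-labelled TAT-TAB1(371-416) peptides. They were imaged by confocal microscopy at later time points. Cell death was scored as a rounded cell appearance with homogeneous distribution of the fluorescein label.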
# p38 [11] = assay: p38 dual phosphorylation in isolated perfused mouse hearts; conditions: 15 mins exposure; immunoblot, Fig. 6g
# IRp38α = IRp38α co-expressed with TAB1 in HEK293 cells; format: cell-based; conditions: Fig. 1c
# Summary of the method: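 HEK293 cells were co-transfected with TAB1 and either p38α (HA-tagged, WT) or the gatekeeper mutant IRp38α, then exposed to BIRB793. p38 and TAB1 phosphorylation were read by immunoblot: dual-phospho p38 (Thr180/Tyr182) 1:4,000, total p38 1:15,000, overnight at 4 °C, ECL detection. Quantitation is from three independent transfections as mean ± s.d., analysed by one-way ANOVA with Bonferroni.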
# [12] = peptides fused to TAT, 15 μM, 15 min, recirculated, n=5 mouse hearts per group
molecule,measurement,setting,value
Nc1ncnc2c1ncn2[C@@H]1O[C@H](CO[P@](=O)(O)O[P@](=O)(O)O[P@@](=O)(O)S)[C@@H](O)[C@H]1O [ATPγS],association with p38α by ITC (in words),p38α [1],no measurable association by ITC
same,Kd,[2],5.3 µM
same,affinity for p38α in the presence of TAB1(1-438) (in words),"[2]; ITC, 1:1 stoichiometry",low μM affinity
C[S+]([O-])c1ccc(-c2nc(-c3ccncc3)c(-c3ccc(F)cc3)[nH]2)cc1 (stereo not shown) [SB203580],effect of inhibitor on TAB1-enhanced p38α dual phosphorylation,"p38α [3]; WTp38α, HEK293 cells, Fig. 1b",SB203580-sensitive
same,sensitivity of p38 dual phosphorylation to inhibitor,[4],sensitive
same,p38 activity (phosphorylation of TAB1 and HSP27) with inhibitor,[5],p38 remained active
"TAB1: TGF-β-activated protein kinase 1 (TAK1) binding protein 1, scaffold protein (EMSQPTPTPAPGGRVYPVSVPYSSAQSTSKTSVTLSLVMPSQGQMV)",p38α dual phosphorylation on co-expression in HEK293 cells,"p38α [3]; western blot, three independent transfections",enhanced p38α dual phosphorylation
same,p38α phosphorylation on co-expression in E. coli,p38α [6],enhanced
GYGRKKRRQRRRGEMSQPTPTPAPGGRVYPVSAPASSAQSTSKTSVTLSLGAPSQGQMV [TAT-TAB1(371-416A/B)],maximum concentration that did not cause discernible contractile dysfunction,"[7]; isolated mouse heart, preliminary experiments",15 µM
Nc1ncnc2c1ncn2[C@@H]1O[C@H](COP(=O)(O)OP(=O)(O)OP(=O)(O)O)[C@@H](O)[C@H]1O [ATP],Kd,p38α [8],13 ± 5.5 mM
GYGRKKRRQRRRGEMSQPTPTPAPGGRVYPVSVPYSSAQSTSKTSVTLSLVMPSQGQMV [TAT-TAB1(371-416)],coronary flow,"[7]; 15 μM, 15 min, recirculated, n=5 mouse hearts per group",reduction in coronary flow
same,developed pressure,[7]; [12],marked reduction in developed pressure
same,end-diastolic pressure,[7]; [12],elevation in the end-diastolic pressure
same,p38 activation,p38 [9],caused p38 activation
same,cell death,[10],cell death
same,p38 dual phosphorylation in perfused hearts,p38 [11],p38 dual phosphorylation
"Cc1ccc(-n2nc(C(C)(C)C)cc2NC(=O)Nc2ccc(OCCN3CCOCC3)c3ccccc23)cc1 [BIRB796, reference compound]",inhibition of p38α on effects of perfusion with TAB1(371-416) (WT),"[7]; LVDP and coronary flow, numbers per group WT=7 and WT+I=5, Fig. 6h",attenuates the effects of perfusion with TAB1(371-416)
same,"pattern of phosphorylation on inhibitor exposure, IRp38α coexpressed with TAB1",IRp38α,altered
TAB1(371-416A/B) (EMSQPTPTPAPGGRVYPVSAPASSAQSTSKTSVTLSLGAPSQGQMV),association with p38α by ITC (in words),p38α [1],no binding was detected
same,p38 activation,p38 [9],but not TAB1(371-416A-B) caused p38 activation
"TAB1(1-438): recombinant mouse TAB1(1-438), N-terminal HexaHistidine tag and TEV site (protein) MAAQRRSLLQSEQQPSWTDDLPLCHLSGVGSASNRSYSADGKGTESHPPEDNWLKFRSENNCFLYGVFNGYDGNRVTNFVAQRLSAELLLGQLNTEHTEADVRRVLLQAFDVVERSFLESIDDALAEKASLQSQLPEGVPQHQLPPQYQKILERLKALEREISGGAMAVVAVLLNSKLYVANVGTNRALLCKSTVDGLQVTQLNMDHTTENEDELFRLSQLGLDAGKIKQMGVICGQESTRRIGDYKVKYGYTDIDLLSAAKSKPIIAEPEIHGAQPLDGVTGFLVLMSEGLYKALEAAHGPGQANQEIAAMIDTEFAKQTSLDAVAQAVVDRVKRIHSDTFASGGERAKFCPRHEDMTLLVRNFGYPLGEMSQPTPTPAPGGRVYPVSVPYSSAQSTSKTSVTLSLVMPSQGQMVNGSHSASTLDEATPTLTNQSPT",−TΔS,"p38α [1]; 25°C, ΔG = ΔH-TΔS",5.1 kcal/mol
same,association with p38α by ITC (in words),p38α [1],binding affinity in the low micromolar range
